Data reported in PubChem BioAssay AID1665 (Sanford-Burnham Center for Chemical Genomics, 2009).
Hit rate of the full screen: of about 190,000 compounds, about 590 (0.31%) were called active.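 The calls were made as follows: active = nuclear translocation activity above 50% at 5 µM, with a well cell count of 50 or more; inconclusive = wells under 50 cells across six images, flagged as toxic; inactive = the rest.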 Many of the other results were omitted from the sample, so actives are more common in it than they were.

assay: beta-catenin nuclear localization change in HeLa – imaging, HeLa cells, immunofluorescence, high-content, primary screen (AID 1665); conditions: at 5 µM; cell count: HeLa beta-catenin nuclear translocation, measured here: cell count, cytotoxicity flag; nuclear translocation activity: stronger effect = higher value;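 as to nuclear translocation activity: per-cell ratio of nuclear to cytoplasmic median beta-catenin stain intensity; plate controls were DMSO negative control for no effect and GSK-3 inhibitor IX positive control for full effect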
In short: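 System: HeLa cells, endogenous beta-catenin; compound dosing: 5 µM primary single dose, 0.1% DMSO, 0.02–20 µM confirmation series; incubation: 24 h compound exposure at 37°C, 5% CO2; signal: beta-catenin immunofluorescence imaging with DAPI; evaluation: % activation, nuclear-to-cytoplasmic median beta-catenin signal ratio per cell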

| SMILES | cell count | nuclear translocation activity |
| --- | --- | --- |
| O=[N+]([O-])c1ccc2nc(-c3ccccn3)[nH]c2c1 | 1380 cells | -0.1% (inactive) |
| COC(=O)CNc1nc(Cl)nc(N2CCC(C)CC2)n1 | 1320 cells | -0.1% (inactive) |
| CCN(CC)CCCN=Cc1c(O)n(-c2ccc(C)cc2)c(=O)c2ccccc12 | 1350 cells | -0.1% (inactive) |
| COc1ccc(CCN2C(=O)N(c3ccc(OC)cc3)C(=O)C2CC(=O)Nc2ccc(OC)cc2)cc1 (stereo not given) | 1360 cells | -0.8% (inactive) |
| Cc1ccccc1N1CCN(CCCOc2ccc3c(C)cc(=O)oc3c2)CC1 | 1030 cells | 1.9% (inactive) |
| O=C(Nc1nnc(Cc2ccc(Cl)cc2)s1)c1ccncc1 | 1270 cells | 1% (inactive) |
| Cc1ccc(CCC(=O)Nc2ncc(Cc3cc(Cl)ccc3Cl)s2)o1 | 142 cells | 73.2% (active) |
| COC(=O)c1ccc(S(=O)(=O)NCc2ccccc2)n1C | 1270 cells | 0.3% (inactive) |
| CC(=O)NC1=NN(C(C)=O)C(C)(c2ccc(Cl)s2)S1 (stereo not given) | 101 cells | 68.6% (active) |
| O=C(NC(=O)N1CCSCC1)c1c(Cl)cccc1Cl | 1280 cells | 0.2% (inactive) |
| C=CC1C(OC2OC(CO)C(O)C(O)C2O)OC=C(C(=O)OC)C1CC1CC(=O)CC(CC(=O)CCc2ccc(O)cc2)O1 (stereo not given) | 387 cells | 79.8% (active) |
| CC(C)Sc1nnc([C@H](Cc2ccccc2)NC(=O)OC(C)(C)C)o1 | 1410 cells | 0.4% (inactive) |
| CC1=NNC(=O)C1CCC(=O)N/N=C(\C)c1ccc(Cl)cc1 (stereo not given) | 1240 cells | 0.6% (inactive) |
| CSC1=NCCN1C(=O)Cc1cccc2ccccc12 | 1340 cells | 0.5% (inactive) |
| COc1ccccc1/C=N\Nc1cc(C)nc(-n2nc(C)cc2C)n1 | 900 cells | 0.7% (inactive) |
| CCOc1cccc(-c2nnc3sc(COc4ccc(OC)cc4)nn23)c1 | 1020 cells | -0.9% (inactive) |
| COc1ccc(Cc2nnc(NC(=O)c3cc(OC)c(OC)c(OC)c3)s2)cc1OC | 371 cells | 53.4% (active) |
| COC(=O)c1sccc1NN1C(=O)c2ccccc2C1=O | 1180 cells | -1.9% (inactive) |
| COc1ccc(C(CC(=O)N2CCN(c3ccccc3)CC2)c2c(O)cc(OC)cc2OC)cc1 (stereo not given) | 1050 cells | 0.9% (inactive) |
| COc1ccc(CCNC(=O)C(=O)NCC2CCNCC2)cc1OC | 1380 cells | -1.5% (inactive) |
| O=C(NNC(=S)NC1CC2CCC1C2)c1ccc(Cl)cc1 (stereo not given) | 1150 cells | -1.4% (inactive) |
| COc1ccc(N2C(=O)c3ccccc3NC2c2ccc(OC)c(CN3CCOCC3)c2)cc1 (stereo not given) | 1290 cells | 0.6% (inactive) |

| SMILES | cell count | nuclear translocation activity |
| --- | --- | --- |
| O=C(NC1=NCCS1)c1ccc(Cl)s1 | 998 cells | 1.4% (inactive) |
| Cc1ccc(/C=N/NC(=O)COc2ccccc2-c2ccccc2)cc1 | 162 cells | 107% (active) |
| Cc1cc(C(=O)OCC(=O)NCc2ccco2)c(C)n1-c1ccccc1 | 337 cells | 94.1% (active) |
| COc1c(N2CCN(C(=S)Nc3ccccc3F)C(C)C2)c(F)cc2c(=O)c(C(=O)O)cn(C3CC3)c12 (stereo not given) | 1380 cells | 0.4% (inactive) |
| Cc1ccc(S(=O)(=O)C2(S(=O)(=O)c3ccc(C)cc3)CCCC2)cc1 | 297 cells | 67.3% (active) |
| CN(C)/C=C(/C(=O)c1ccc(Cl)c(Cl)c1)c1nnnn1-c1ccccc1 | 1260 cells | 0% (inactive) |
| O=C(NCC1CCCO1)c1cc(-c2ccccc2)nc2ccccc12 (stereo not given) | 1120 cells | -2% (inactive) |
| Cc1ccc(F)cc1NC(=O)N1CCCN(c2ccc(C(F)(F)F)cn2)CC1 | 1280 cells | -1% (inactive) |
| O=C(Nc1cccnc1Oc1ncnc2cc(Cl)ccc12)c1ccc(F)cc1 | 1330 cells | -0.5% (inactive) |
| COc1ccc(C(=O)NN(C)c2nc(-c3ccccc3)cc(C)c2S(C)(=O)=O)cc1 | 1220 cells | -2.1% (inactive) |
| COc1ccc(C(=O)CN2C(=O)NC(C)(c3ccc(C)cc3)C2=O)cc1OC (stereo not given) | 931 cells | -3.5% (inactive) |
| O=C(Nc1nnc(CCN2CCCCC2)s1)c1cccc(Cl)c1 | 1310 cells | 0.2% (inactive) |
| CCCC(=O)Nc1nc2ccc(NC(=O)c3cccnc3)cc2s1 | 895 cells | -0.7% (inactive) |
| CCOC(=O)c1ccc(-c2ccc(C(=O)Nc3cccnc3)o2)cc1 | 659 cells | 56.9% (active) |
| CSc1ccc(NC(=O)/C=C/C(=O)O)cc1 | 1010 cells | 2.1% (inactive) |
| COc1ccc(-n2nnnc2-c2nc3ccccc3s2)cc1 | 953 cells | 0.1% (inactive) |
| COc1ccc(C(=O)n2nc(-c3ccc(C)cc3)nc2N)cc1OC | 579 cells | 100% (active) |
| CCn1c(=O)c([N+](=O)[O-])c(NCc2ccc3c(c2)OCO3)c2ccccc21 | 1360 cells | -0.1% (inactive) |
| CCCNc1c(N)c(=O)c1=O | 1380 cells | -0.4% (inactive) |
| CSc1ccc(/C=N\NC(=O)COc2ccc(Cl)cc2Br)cc1 | 812 cells | -1.4% (inactive) |
| NC(=O)N/N=C\c1cccs1 | 1280 cells | 0.1% (inactive) |
| Nc1ccc(C(=O)OCC(=O)NC2CCS(=O)(=O)C2)cc1[N+](=O)[O-] (stereo not given) | 1260 cells | -3.1% (inactive) |

| SMILES | cell count | nuclear translocation activity |
| --- | --- | --- |
| CCNC(=O)CCc1nc(-c2ccc(C)cc2)no1 | 1360 cells | -0.5% (inactive) |
| CC12C(=O)N(c3ccccc3)C(=O)C1C(c1ccccc1)N1CCCN12 (stereo not given) | 1080 cells | -5.7% (inactive) |
| Cc1ccc(S(=O)(=O)N(C)CC(=O)OCC(=O)Nc2ccccc2)cc1 | 1320 cells | -1.1% (inactive) |
| Cc1ccc2[nH]c(=O)c(CC=C(Cl)Cl)c(C)c2c1 | 484 cells | -1.1% (inactive) |
| CCN(CC)c1ccc(/C=N/NC(=O)c2cnccn2)c(O)c1 | 1050 cells | 12.5% (inactive) |
| NS(=O)(=O)c1ccc(NC2=CC(c3ccc(F)cc3)N(c3ccc(S(N)(=O)=O)cc3)C2=O)cc1 (stereo not given) | 1320 cells | 0.9% (inactive) |
| O=C(O)C(NS(=O)(=O)c1cccc2nsnc12)c1ccccc1 (stereo not given) | 1330 cells | -1% (inactive) |
| CCOC(=O)N/N=C1\CC(C)S(=O)(=O)c2ccc(Cl)cc21 (stereo not given) | 1360 cells | 0.2% (inactive) |
| COc1ccc(NC2=CC(=S)NC(C)(C)C2)cc1 | 1130 cells | -1.8% (inactive) |
| CN(NC(=O)c1ccccc1F)c1nc(C(F)(F)F)nc2ccccc12 | 103 cells | 155% (active) |
| Cc1ccc(N=C2NC(=O)/C(=C/C=C/c3ccco3)S2)cc1C | 321 cells | 58.6% (active) |
| COc1ccc(C(=O)N/N=C2\CCS(=O)(=O)c3ccc(F)cc32)cc1OC | 1320 cells | 0.5% (inactive) |
| CN(c1ccccc1)S(=O)(=O)c1ccc(Cl)c(C(=O)OCC(=O)NCc2ccco2)c1 | 1260 cells | -0.2% (inactive) |
| Cc1cc(C(=O)NCCc2ccc(Cl)cc2)n(-c2ccccc2)n1 | 1320 cells | -0.3% (inactive) |
| Cc1c(C(=O)N(Cc2ccccc2)Cc2cccnc2)cnn1-c1ccc(F)cc1 | 1030 cells | 0.4% (inactive) |
| O=C(CSc1nnc(SCc2ccc(F)cc2)s1)Nc1ccc(C(=O)O)cc1 | 1300 cells | -1% (inactive) |
| CC(C)Cc1ccc(C(C)C(=N)N)cc1 (stereo not given) | 1310 cells | 1.1% (inactive) |
| COCCCn1c(-c2cccs2)nc2nc3ccccc3nc21 | 1370 cells | -0.5% (inactive) |
| CCOCCn1c(-c2ccccc2)nc2ccccc21 | 1340 cells | -0.7% (inactive) |
| CC(C)c1c(O)nc(SCCOc2ccc(Cl)cc2)[nH]c1=O | 1310 cells | 0.9% (inactive) |
| Brc1ccc(-c2nn[nH]n2)cc1 | 1320 cells | 0.9% (inactive) |
| COC(=O)c1sc(SC)c(S(=O)(=O)C(C)C)c1N/N=C(\C#N)S(=O)(=O)c1ccccn1 | 1240 cells | -2.6% (inactive) |

| SMILES | cell count | nuclear translocation activity |
| --- | --- | --- |
| O=C(O)c1ccccc1OCc1ccccc1Cl | 1320 cells | -1.2% (inactive) |
| CCOC(=O)Cc1cc(=O)[nH]c(/N=C(\N)Nc2ccc(OC)cc2)n1 | 1300 cells | -0.7% (inactive) |
| Nc1nnn(CC(=O)N/N=C/c2ccc(O)cc2)n1 | 1300 cells | -1.2% (inactive) |
| Cc1nnc2n1N=C(c1ccc3c(c1)NC(=O)CO3)CS2 | 1300 cells | -0.7% (inactive) |
| Cc1ccc(C(=O)NNC(=O)c2cccs2)cc1 | 1120 cells | -0.6% (inactive) |
| COc1cc2nc(Cl)nc(NCCO)c2cc1OC | 1310 cells | 0.1% (inactive) |
| O=C(Cn1cnc2cc([N+](=O)[O-])ccc2c1=O)NC(=O)NCc1ccccc1 | 1320 cells | -2.1% (inactive) |
| Cc1cc(F)ccc1NC(=O)C(C)n1c2ccccc2c2nc(=O)cc(C)n21 (stereo not given) | 1290 cells | -0.2% (inactive) |
| COc1cc(C=O)ccc1Oc1nnnn1-c1ccccc1 | 1310 cells | -0.4% (inactive) |
| CCc1nc2sc(C(=O)O)c(N)c2c2c1CCCC2 | 1230 cells | 2.4% (inactive) |
| COC(=O)c1cn(C(=O)c2ccc(Cl)cc2)c2ccccc12 | 1100 cells | -1.4% (inactive) |
| CC(=O)NC(=S)Nc1ccc(NC(=S)NC(=O)c2ccc([N+](=O)[O-])cc2)cc1 | 1350 cells | -0.9% (inactive) |
| O=c1[nH]nc(SCCS(=O)(=O)c2ccc(F)cc2)n1-c1ccccc1C(F)(F)F | 1270 cells | 2.8% (inactive) |
| COc1ccc(NC(=O)C2CCC(CNc3c(N4CCCCC4)c(=O)c3=O)CC2)c(OC)c1 (stereo not given) | 1350 cells | -0.3% (inactive) |
| CC(C)n1c(=S)[nH]c2cc(C(F)(F)F)ccc21 | 1090 cells | -0.8% (inactive) |
| COCCNC(=S)N1CCN(C)CC1 | 1380 cells | -0.3% (inactive) |
| Cc1cc2c(cc1C)N(Cc1ccccc1)C1=NCCCN12 | 1210 cells | -0.7% (inactive) |
| O=C(N/N=C/c1ccc([N+](=O)[O-])cc1)c1c[nH]c2ccccc12 | 1150 cells | -1.5% (inactive) |
| Cc1cccc(N(C)C(=O)c2cc3c(=O)[nH]c4ccc(C)cc4c3s2)c1 | 369 cells | 61.3% (active) |
